Test results reported in ChEMBL document CHEMBL3862004, “A Cyclic Tetrapeptide ("Cyclodal") and Its Mirror-Image Isomer Are Both High-Affinity μ Opioid Receptor Antagonists” (J Med Chem, 2016).
Calls of active or inactive are those of the source. No cut-off for these calls is given here.

Columns and labels:
[1] = target: Delta-type opioid receptor (Mus musculus) (UniProt P32300); test: Partial agonist activity at delta opioid receptor in mouse vas deferens assessed as inhibition of electrically-stimulated muscle contraction
Delta-type opioid receptor (Mus musculus), sequence (P32300 whole entry): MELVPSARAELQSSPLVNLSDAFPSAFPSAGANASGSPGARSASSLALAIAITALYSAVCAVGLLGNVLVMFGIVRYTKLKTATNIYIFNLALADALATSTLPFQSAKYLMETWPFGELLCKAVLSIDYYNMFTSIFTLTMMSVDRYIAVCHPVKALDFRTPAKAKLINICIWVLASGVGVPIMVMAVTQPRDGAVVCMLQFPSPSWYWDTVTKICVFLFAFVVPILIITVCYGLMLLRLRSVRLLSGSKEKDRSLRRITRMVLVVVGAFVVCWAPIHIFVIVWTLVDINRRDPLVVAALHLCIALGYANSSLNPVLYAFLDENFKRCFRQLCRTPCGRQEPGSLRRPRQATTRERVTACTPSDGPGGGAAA
Method in brief: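 Mouse vas deferens preparation. A [Leu5]enkephalin dose–response curve was run on each preparation as standard, and test IC50 values were normalised to it. Mean of three to four determinations ± SEM.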

[2] = Selectivity ratio of Ki for KOR in guinea pig brain membrane to Ki for MOR in rat brain membrane; type: cell membranes
[3] = organism: Rattus norvegicus; test: Selectivity ratio of Ki for DOR in rat brain membrane to Ki for MOR in rat brain membrane; type: cell membranes
[4] = AUC in CD-1 mouse brain at 2 mg/kg, iv by LC-MS/MS analysis; type: ADME, organism-based; details: in vivo
Method in brief: (§1)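 Male CD1 mice (27 g) given 2 mg/kg iv in saline; brain and plasma sampled at 5, 15, 30, 60, 120 and 240 min. Brain homogenised in PBS pH 7.4, plasma proteins precipitated with acetonitrile/methanol (1:1). Quantitation by LC–MS/MS against internal standard, with standard curves extracted from brain homogenate and fitted by 1/x-weighted linear regression. AUCs were taken from concentration–time curves.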

[5] = Cmax in CD-1 mouse brain at 2 mg/kg, iv measured after 30 mins by LC-MS/MS analysis; type: ADME, organism-based; set-up: dose 2 mg/kg, route intravenous; method in brief: as §1
[6] = AUC in CD-1 mouse plasma at 2 mg/kg, iv by LC-MS/MS analysis; type: ADME, organism-based; method in brief: as §1
[7] = Metabolic stability in rat plasma at 37 degC measured up to 48 hrs by reverse-phase HPLC analysis; type: ADME, cell-free
Method in brief: (§2)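 Peptide at 0.5 mg/mL in 0.01 M phosphate buffer pH 7.4 mixed 1:1 with rat plasma supernatant and incubated at 37 °C. Samples taken at 0, 5, 10, 15, 30 min and 1, 2, 3, 24, 48 h, quenched with acetonitrile and 2% TFA/water. Analysed by reversed-phase C18 HPLC; peak areas expressed as percent of initial.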

[8] = target: Kappa-type opioid receptor (Cavia porcellus, UniProt P41144); test: Displacement of [3H]U69,593 from KOR in guinea pig brain membrane measured after 2 hrs; type: cell membranes
Kappa-type opioid receptor, sequence (P41144 whole entry): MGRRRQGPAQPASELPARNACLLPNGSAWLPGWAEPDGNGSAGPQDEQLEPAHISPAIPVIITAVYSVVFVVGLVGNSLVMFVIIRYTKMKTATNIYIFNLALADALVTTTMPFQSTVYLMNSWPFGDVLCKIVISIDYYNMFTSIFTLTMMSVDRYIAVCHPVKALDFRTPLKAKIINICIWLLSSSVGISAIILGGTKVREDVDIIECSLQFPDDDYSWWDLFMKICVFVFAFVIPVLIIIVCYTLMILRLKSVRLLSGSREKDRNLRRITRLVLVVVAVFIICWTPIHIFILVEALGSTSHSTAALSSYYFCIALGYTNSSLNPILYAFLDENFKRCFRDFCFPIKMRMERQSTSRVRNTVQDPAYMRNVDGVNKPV
Method in brief: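 Guinea pig brain membranes incubated 2 h at 0 °C with 0.80 nM [3H]U69,593. […] Values are the mean of three to four determinations ± SEM.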

[9] = target: Delta-type opioid receptor (Rattus norvegicus, UniProt P33533); test: Displacement of [3H]DSLET from DOR in rat brain membrane measured after 2 hrs; type: cell membranes
Delta-type opioid receptor, sequence (P33533 whole entry): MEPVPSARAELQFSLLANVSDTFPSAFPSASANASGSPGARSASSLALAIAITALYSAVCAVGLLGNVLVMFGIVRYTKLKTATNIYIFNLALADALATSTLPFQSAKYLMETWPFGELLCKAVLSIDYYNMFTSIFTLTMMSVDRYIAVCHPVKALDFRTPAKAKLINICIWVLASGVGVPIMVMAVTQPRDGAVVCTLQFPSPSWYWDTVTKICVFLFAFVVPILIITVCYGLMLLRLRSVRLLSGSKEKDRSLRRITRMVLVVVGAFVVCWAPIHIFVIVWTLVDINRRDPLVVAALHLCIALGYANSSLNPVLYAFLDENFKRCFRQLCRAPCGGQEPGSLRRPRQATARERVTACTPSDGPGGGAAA

[10] = Metabolic stability in rat plasma assessed as compound degradation at 37 degC measured after 2 hrs by reverse-phase HPLC analysis; type: ADME, cell-free; details: read-out: Drug degradation; method in brief: as §2
[11] = target: Mu-type opioid receptor (Cavia porcellus, UniProt P97266); test: Agonist activity at MOR in guinea pig ileum assessed as inhibition of electrically-stimulated muscle contractions
Mu-type opioid receptor (Cavia porcellus, UniProt P97266), sequence (P97266 whole entry): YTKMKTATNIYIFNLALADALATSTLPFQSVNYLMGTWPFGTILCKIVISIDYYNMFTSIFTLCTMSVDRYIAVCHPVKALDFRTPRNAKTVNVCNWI
Method in brief: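 Isolated guinea pig ileum preparation; each preparation received a [Leu⁵]enkephalin standard dose–response curve. IC50 values came from concentration–response curves and were normalized to that standard. Values are the mean of three to four determinations ± SEM.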

[12] = target: Mu-type opioid receptor (Cavia porcellus) (UniProt P97266); test: Antagonist activity at MOR in guinea pig ileum assessed as inhibition of TAPP-induced muscle contractions
Mu-type opioid receptor (Cavia porcellus), sequence (P97266 whole entry): as above
Method in brief: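 Guinea pig ileum preparation. Ke was derived from the ratio of TAPP IC50 with and without a fixed antagonist concentration. Mean of three to four determinations ± SEM.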

[13] = Metabolic stability in rat plasma assessed as compound remaining at 37 degC measured after 15 mins by reverse-phase HPLC analysis
[14] = target: Mu-type opioid receptor (Rattus norvegicus, UniProt P33535); test: Displacement of [3H]DAMGO from MOR in rat brain membrane measured after 2 hrs; type: cell membranes
Mu-type opioid receptor (Rattus norvegicus, UniProt P33535), sequence (P33535 whole entry): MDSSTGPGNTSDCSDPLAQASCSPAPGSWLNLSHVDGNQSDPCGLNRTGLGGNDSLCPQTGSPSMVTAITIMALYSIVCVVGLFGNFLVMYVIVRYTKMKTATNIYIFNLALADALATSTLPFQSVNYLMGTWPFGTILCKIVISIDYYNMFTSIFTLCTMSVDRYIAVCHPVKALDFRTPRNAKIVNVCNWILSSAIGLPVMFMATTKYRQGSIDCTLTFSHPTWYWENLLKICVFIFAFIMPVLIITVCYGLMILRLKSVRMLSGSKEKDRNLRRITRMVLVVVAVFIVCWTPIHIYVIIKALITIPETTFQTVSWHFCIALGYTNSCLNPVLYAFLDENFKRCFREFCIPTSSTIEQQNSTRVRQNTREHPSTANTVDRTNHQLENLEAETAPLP

[15] = target: Kappa-type opioid receptor (Cavia porcellus) (UniProt P41144); test: Antagonist activity at KOR in guinea pig ileum assessed as inhibition of U50,488-induced muscle contractions
Kappa-type opioid receptor (Cavia porcellus), sequence (P41144 whole entry): as the sequence (P41144 whole entry) above

In the case of `Cc1cc(O)cc(C)c1C[C@@H]1NC(=O)[C@H](CCCCN)NC(=O)[C@H](Cc2ccccc2)NC(=O)[C@@H](CCCCNC(=N)N)NC1=O`, the Activity [1] is reported as “Active”, the Ratio Ki [2] is reported as 23 and the Ratio Ki [3] is reported as 25.
For `Cc1cc(O)cc(C)c1C[C@@H]1NC(=O)[C@H](CCCCN)NC(=O)[C@H](Cc2ccccc2)NC(=O)[C@@H](CCCNC(=N)N)NC1=O`, the AUC [4] was 0.052 µg·min/g, the Cmax [5] was 0.6 ng/g and the AUC [6] was 0.505 ng·h/mL. The Stability [7] was “Stable”.
For `C[C@@H](O)[C@H](NC(=O)[C@H]1NC(=O)[C@H]([C@@H](C)O)NC(=O)[C@H](CCCN)NC(=O)[C@@H](Cc2c[nH]c3ccccc23)NC(=O)[C@H](Cc2ccc(O)cc2)NC(=O)[C@@H](NC(=O)[C@H](N)Cc2ccccc2)CSSC1(C)C)C(N)=O`, the Ki [8] was 14900 nM, the Ki [9] was 258 nM and the Activity [1] was “Active”. The metabolised at 2 h [10] was 25%.
With `CCCC[C@@H]1NC(=O)[C@H](Cc2ccccc2)NC(=O)[C@@H](CCCNC(=N)N)NC(=O)[C@H](Cc2c(C)cc(O)cc2C)NC1=O` the Activity [1] was “Active”.
In the case of `Cc1cc(O)cc(C)c1C[C@@H]1NC[C@H](CCCCN)NC(=O)[C@H](Cc2ccccc2)NC(=O)[C@@H](CCCNC(=N)N)NC1=O`, the IC50 [11] is reported as 2510 nM, the Activity [1] is reported as “Active” and the Ratio Ki [2] is reported as 7. It also gave a Ratio Ki [3] of 47.
With `Cc1cc(O)cc(C)c1C[C@@H]1NC(=O)C(CCCN)NC(=O)[C@H](Cc2ccccc2)NC(=O)[C@@H](CCCNC(=N)N)NC1=O` (stereo partly drawn) the Activity [1] was “Active” and the Ke [12] was 16.8 nM.
With `CC(C)C[C@H](NC(=O)[C@H](Cc1ccccc1)NC(=O)CNC(=O)CNC(=O)[C@@H](N)Cc1ccc(O)cc1)C(=O)O` [ENKEPHALIN] the remaining at 0.25 h [13] was under 15%.
With `Cc1cc(O)cc(C)c1C[C@@H]1NC(=O)[C@H](CCCCN)NC(=O)[C@H](Cc2ccccc2)NC(=O)[C@@H](CCCNC(N)=O)NC1=O` the Ratio Ki [2] was 165 and the Ratio Ki [3] was 52.
`Cc1cc(O)cc(C)c1C[C@@H]1NC(=O)C[C@H](CCCCN)NC(=O)[C@H](Cc2ccccc2)NC(=O)[C@@H](CCCNC(=N)N)NC1=O` gave a Ki [14] of 0.124 nM, a Ki [8] of 0.786 nM and a Ke [15] of 18.2 nM. It also gave a Ki [9] of 16.7 nM, a Ratio Ki [2] of 6 and a Ke [12] of 10.5 nM. For the same molecule, the Ratio Ki [3] was 135.
